This is an account of results in ChEMBL document CHEMBL1764953, “Discovery of orally active carboxylic acid derivatives of 2-phenyl-5-trifluoromethyloxazole-4-carboxamide as potent diacylglycerol acyltransferase-1 inhibitors for the potential treatment of obesity and diabetes” (J Med Chem, 2011).

The test system of data set [1] is Rattus norvegicus. The data set can be described thus: Antiobesity activity in diet-induced obese rat assessed as decrease in food intake at 3 mg/kg, po administered once daily for 3 weeks. Format: functional. Also noted: scale not given: the % may be the effect or the level left. An outline of the steps: (§1)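 Male DIO rats, 19 weeks old, on high fat diet for 12 weeks, dosed po once daily with Klucel (hydroxypropyl cellulose) suspension for 22 days; 10 rats per group. Body weight followed throughout; daily food intake recorded on days 1–3, 8, 9, 15 and 16, values averaged per group.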

The test system of data set [2] is Rattus norvegicus. The experiment in a line: Antiobesity activity in diet-induced obese rat assessed as decrease in food intake at 0.3 mg/kg, po administered once daily for 3 weeks. It counts as functional. Further details: scale not given: the % may be the effect or the level left. In outline: as §1
A short description of data set [3]: Cmax in diet-induced obese rat at 3 mg/kg, po administered once daily for 3 weeks. Further details: dose 3 mg/kg, route oral. It counts as ADME, organism-based. To be noted: in vivo.
Data set [4] can be described thus: Cmax in diet-induced obese rat at 0.3 mg/kg, po administered once daily for 3 weeks. It counts as ADME, organism-based. Also noted: dose 0.3 mg/kg, route oral. To be noted: in vivo.
A short description of data set [5]: Cmax in Beagle dog at 10 mg/kg, po by LC-MS/MS. Format: ADME, organism-based, Canis lupus familiaris. Further details: dose 10 mg/kg, route oral. To be noted: in vivo. In outline:
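Plasma extracted by acetonitrile precipitation and quantified by LC-MS/MS (5.0–5000 ng/mL); noncompartmental PK; bioavailability relative to 5 mg/kg iv; mean of n = 3.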

Data set [6] can be described thus: Clearance in Hanover Wistar rat at 5 mg/kg, iv. It counts as ADME, organism-based. Also noted: dose 5 mg/kg, route intravenous. To be noted: in vivo. In outline:
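Hanover Wistar rats (n = 3) cannulated in jugular and femoral veins, dosed iv 5 mg/kg via jugular vein as a solution in 2% DMA, 15% PEG400, 77% of 28% HPβCD in pH 7 PBS. Femoral-vein blood, EDTA plasma, acetonitrile precipitation, LC-MS/MS, noncompartmental analysis; mean of n = 3.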

Data set [7] in a line: Inhibition of P-glycoprotein.
The target in another data set is Cytochrome P450 2C9 (Homo sapiens, UniProt P11712). The data set can be described thus: Inhibition of CYP2C9. Format: ADME.
Cytochrome P450 2C9, sequence (P11712 whole entry): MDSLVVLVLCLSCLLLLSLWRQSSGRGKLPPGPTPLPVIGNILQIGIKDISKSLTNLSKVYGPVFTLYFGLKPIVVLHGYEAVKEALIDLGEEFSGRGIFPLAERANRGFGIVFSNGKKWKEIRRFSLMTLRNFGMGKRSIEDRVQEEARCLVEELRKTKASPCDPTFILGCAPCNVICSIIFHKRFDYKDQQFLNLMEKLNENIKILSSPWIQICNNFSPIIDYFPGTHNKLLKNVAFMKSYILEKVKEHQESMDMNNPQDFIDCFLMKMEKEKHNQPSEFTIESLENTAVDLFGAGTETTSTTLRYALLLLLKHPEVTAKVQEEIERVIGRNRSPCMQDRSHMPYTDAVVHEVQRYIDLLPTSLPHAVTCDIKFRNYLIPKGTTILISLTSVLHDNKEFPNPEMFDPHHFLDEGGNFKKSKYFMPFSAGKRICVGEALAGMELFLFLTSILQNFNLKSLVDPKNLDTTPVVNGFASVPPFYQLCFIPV
Data set [8] has as its target T1, Diacylglycerol O-acyltransferase 2 (Homo sapiens, UniProt Q96PD7).
T1 sequence (Q96PD7 whole entry): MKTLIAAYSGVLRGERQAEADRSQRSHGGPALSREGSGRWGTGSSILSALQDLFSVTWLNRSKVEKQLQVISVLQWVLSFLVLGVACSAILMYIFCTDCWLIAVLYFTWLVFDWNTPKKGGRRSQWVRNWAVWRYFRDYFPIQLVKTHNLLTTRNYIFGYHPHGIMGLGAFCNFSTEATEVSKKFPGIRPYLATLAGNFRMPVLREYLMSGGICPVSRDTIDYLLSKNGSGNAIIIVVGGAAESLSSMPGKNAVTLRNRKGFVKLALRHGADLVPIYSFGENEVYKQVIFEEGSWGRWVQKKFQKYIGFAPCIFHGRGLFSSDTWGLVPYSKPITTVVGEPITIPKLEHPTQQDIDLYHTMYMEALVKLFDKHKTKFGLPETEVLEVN
The data set can be described thus: Inhibition of human DGAT2 expressed in baculovirus infected Sf9 cells using palmitoyl-1-14C-coenzyme A by TLC assay. An outline of the steps:
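DGAT-2 membranes from baculovirus-infected Sf9 cells, diluted to 0.313 mg/mL in 50 mM Tris pH 7.5, 20 mM MgCl2, 0.25 M sucrose. Preincubated 15 min on ice with compound (0–600 μM solutions in 20% DMSO), then DAG and 8.3 μM [14C]palmitoyl-CoA solutions added; 5 min at 37 °C. Lipids extracted with chloroform/methanol, resolved by TLC, phosphoimager read-out.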

Another data set addresses hERG (Homo sapiens, UniProt Q12809). The data set can be described thus: Inhibition of human ERG-mediated current expressed in CHO cells by patch clamp method. It counts as cell-based. To be noted: CHO cells expressing human ERG. In outline:
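hERG-transfected CHO cells on automated whole-cell patch clamp at a holding potential of −80 mV; 1 s depolarizing pulse at 0.1 Hz; tail current measured at −40 mV. Sequence: 0.3% DMSO vehicle, three ascending log-interval concentrations up to 30 μM or the solubility limit, then 1 μM E-4031. At least 3 cells per compound; data normalized to vehicle and fitted with the Hill equation.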
For orientation: The patch-clamp technique gives a direct electrical read-out from membranes.

Data set [9] relates to Rattus norvegicus. The experiment in a line: Antidiabetic activity in diet-induced obese Sprague-Dawley rat assessed as effect on insulin level at 3 mg/kg, po administered once daily for 3 weeks measured after 30 mins by OGTT. Also noted: dose 3 mg/kg. Format: functional, organism-based. An outline of the steps: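 DIO rats (n = 10/group) on high fat diet, dosed po once daily in Klucel suspension for 3 weeks. On day 21 an oral glucose challenge of 2 g/kg was given, and plasma insulin was measured at the 30 min time point.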

The target of data set [10] is T2, Sterol O-acyltransferase 2 (Homo sapiens, UniProt O75908).
T2 sequence (O75908 whole entry): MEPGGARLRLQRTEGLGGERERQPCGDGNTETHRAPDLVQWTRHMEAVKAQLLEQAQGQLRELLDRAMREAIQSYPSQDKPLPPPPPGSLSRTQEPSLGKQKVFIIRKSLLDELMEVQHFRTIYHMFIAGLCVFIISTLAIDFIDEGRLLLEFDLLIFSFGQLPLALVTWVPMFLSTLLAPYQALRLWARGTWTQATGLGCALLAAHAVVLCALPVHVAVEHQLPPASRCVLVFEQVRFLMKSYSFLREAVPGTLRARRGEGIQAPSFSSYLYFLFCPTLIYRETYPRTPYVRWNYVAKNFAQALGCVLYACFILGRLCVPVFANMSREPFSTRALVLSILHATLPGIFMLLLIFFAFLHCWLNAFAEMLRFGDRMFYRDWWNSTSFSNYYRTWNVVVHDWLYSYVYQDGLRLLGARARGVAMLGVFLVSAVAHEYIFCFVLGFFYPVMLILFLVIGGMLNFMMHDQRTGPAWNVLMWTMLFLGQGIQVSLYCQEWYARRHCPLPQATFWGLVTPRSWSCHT
The data set can be described thus: Inhibition of human ACAT2 expressed in human HepG2 cells after incubated with compound for 15 mins measured after 1 hr using palmitoyl-1-14C-coenzyme A by TLC assay. Format: cell-based. An outline of the steps: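 HepG2 membranes (mixed ACAT1/ACAT2), 2.6 mg/mL stock, diluted to 0.52 mg/mL in Tris pH 7.5 buffer. Preincubated 15 min on ice with compound (0–600 μM solutions in 20% DMSO), then 2.37 μM [1-14C]palmitoyl-CoA solution added. Product extracted and resolved by TLC with phosphoimager read-out.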

The target in data set [11] is T3, Diacylglycerol O-acyltransferase 1 (Homo sapiens, UniProt O75907).
T3 sequence (O75907 whole entry): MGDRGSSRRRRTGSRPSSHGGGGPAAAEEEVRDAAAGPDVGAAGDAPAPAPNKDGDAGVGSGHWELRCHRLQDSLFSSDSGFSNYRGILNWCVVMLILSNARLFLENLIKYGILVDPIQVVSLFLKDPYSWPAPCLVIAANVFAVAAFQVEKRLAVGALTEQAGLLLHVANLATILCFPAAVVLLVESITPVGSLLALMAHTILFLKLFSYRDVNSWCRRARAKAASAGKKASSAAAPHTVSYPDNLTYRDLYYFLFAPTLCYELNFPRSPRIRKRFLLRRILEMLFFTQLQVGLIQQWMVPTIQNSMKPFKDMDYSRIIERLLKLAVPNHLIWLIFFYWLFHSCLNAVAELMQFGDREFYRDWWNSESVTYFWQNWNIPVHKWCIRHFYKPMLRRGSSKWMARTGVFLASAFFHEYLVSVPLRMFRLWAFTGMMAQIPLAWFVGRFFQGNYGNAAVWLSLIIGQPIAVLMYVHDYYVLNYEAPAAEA
The experiment in a line: Inhibition of human DGAT1 expressed in CHO-K1 cells after 1 hr using 14C palmitic acid.

One may read the Cmax as the highest concentration seen after dosing. As usually defined, the clearance is the rate of elimination divided by the concentration. What is called IC50 is the concentration at which inhibition is half-maximal. By IC20 is commonly meant the point of the concentration-response curve where the effect stands at 20%. Usually EC50 stands for the concentration needed to bring the measured effect to its halfway point.

The source made the active and inactive calls. No cut-off for these calls is given here.

hERG, sequence (Q12809 whole entry): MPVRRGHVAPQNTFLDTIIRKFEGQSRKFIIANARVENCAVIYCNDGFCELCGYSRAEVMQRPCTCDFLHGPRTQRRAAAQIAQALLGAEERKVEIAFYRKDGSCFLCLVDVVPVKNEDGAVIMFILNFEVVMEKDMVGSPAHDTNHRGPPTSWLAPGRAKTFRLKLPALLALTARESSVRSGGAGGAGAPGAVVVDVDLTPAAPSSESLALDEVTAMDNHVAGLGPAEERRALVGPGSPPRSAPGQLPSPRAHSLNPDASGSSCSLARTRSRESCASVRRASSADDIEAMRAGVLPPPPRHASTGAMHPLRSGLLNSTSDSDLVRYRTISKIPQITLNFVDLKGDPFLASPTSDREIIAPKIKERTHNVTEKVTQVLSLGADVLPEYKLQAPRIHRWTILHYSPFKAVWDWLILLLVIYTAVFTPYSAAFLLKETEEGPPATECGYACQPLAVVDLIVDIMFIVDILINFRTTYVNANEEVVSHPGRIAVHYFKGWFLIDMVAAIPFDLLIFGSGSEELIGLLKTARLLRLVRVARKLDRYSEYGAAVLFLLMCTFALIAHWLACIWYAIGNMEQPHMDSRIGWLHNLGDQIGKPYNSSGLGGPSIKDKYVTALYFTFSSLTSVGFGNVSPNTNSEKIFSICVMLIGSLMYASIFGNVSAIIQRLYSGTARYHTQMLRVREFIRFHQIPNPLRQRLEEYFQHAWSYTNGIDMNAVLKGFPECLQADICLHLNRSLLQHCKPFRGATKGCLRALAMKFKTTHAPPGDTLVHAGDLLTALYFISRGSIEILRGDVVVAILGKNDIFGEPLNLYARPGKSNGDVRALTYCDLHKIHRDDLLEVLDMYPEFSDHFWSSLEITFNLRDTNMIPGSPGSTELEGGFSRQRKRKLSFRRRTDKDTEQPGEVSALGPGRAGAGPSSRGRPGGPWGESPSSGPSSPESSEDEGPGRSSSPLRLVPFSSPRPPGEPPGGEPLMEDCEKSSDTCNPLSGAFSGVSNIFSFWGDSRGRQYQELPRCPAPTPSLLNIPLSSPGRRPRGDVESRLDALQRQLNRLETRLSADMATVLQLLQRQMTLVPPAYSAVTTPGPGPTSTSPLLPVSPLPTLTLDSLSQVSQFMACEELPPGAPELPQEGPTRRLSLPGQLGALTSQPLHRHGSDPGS

For the compound `O=C(Nc1ccc(C2CCN(C(=O)[C@H]3CC[C@H](C(=O)O)CC3)CC2)cc1)c1nc(-c2ccccc2)oc1C(F)(F)F`, the Activity in the data set on Rattus norvegicus [1] stood at 27%; with Rattus norvegicus [2] it was 17%. Also, the maximum concentration (Cmax) is 15.1 µM in data set [3], 2 µM in data set [4] and 4.7 µM in data set [5]. The same compound showed a clearance in data set [6] of 0.38 mL/min/kg. For the same compound, the inhibition entry in data set [7] is “inactive”. In addition, the results for the IC50 (at Cytochrome P450 2C9; in data set [8]; in data set [10]) were more than 50 µM, more than 100 µM and 68.4 µM, respectively. Further, the 20% effect level against hERG (IC20) was put at 30 µM. Moreover, the result in the data set with Rattus norvegicus [9] was inactive. The compound also gave a concentration giving a half-maximal response (EC50) in data set [11] of 0.493 µM.
